Results taken from ChEMBL document CHEMBL1208708, “Piperidinyl-nicotinamides as potent and selective somatostatin receptor subtype 5 antagonists” (Bioorg Med Chem Lett, 2010).
In brackets after ≈: the same amount, converted by molar mass. Activity calls are given as the source filed them. The calls are words filed in the database; no cut-off is given here.

Experiments:
[1] = molecular target: T1, Somatostatin receptor type 5 (Homo sapiens, UniProt P35346); test: Displacement of radio labeled 11 Tyr SST14 from human SST5 receptor expressed in CHO cells; type: cell-based
T1 sequence (P35346 whole entry): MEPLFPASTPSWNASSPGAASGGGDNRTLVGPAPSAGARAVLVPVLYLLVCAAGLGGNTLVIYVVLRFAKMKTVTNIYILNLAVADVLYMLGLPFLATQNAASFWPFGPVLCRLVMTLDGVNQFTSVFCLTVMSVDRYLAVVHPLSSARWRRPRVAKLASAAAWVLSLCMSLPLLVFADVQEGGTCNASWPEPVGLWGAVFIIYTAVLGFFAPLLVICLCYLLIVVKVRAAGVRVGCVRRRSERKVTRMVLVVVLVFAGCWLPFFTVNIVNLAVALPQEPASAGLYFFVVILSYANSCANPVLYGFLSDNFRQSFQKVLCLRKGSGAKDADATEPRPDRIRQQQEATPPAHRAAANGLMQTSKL
Outline: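 Membranes from SST5-expressing cells, made by sonication, incubated with radiolabeled 11Tyr SST-14 and varying test compound; non-specific binding defined with unlabeled SST-14. Incubation stopped by glass-fiber filtration, bound radioactivity counted; IC50 and Ki derived.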

[2] = molecular target: Histamine H1 receptor (Homo sapiens) (UniProt P35367); test: Inhibition of human histamine H1 receptor ar 3 uM
Chain of Histamine H1 receptor (Homo sapiens) (P35367 whole entry): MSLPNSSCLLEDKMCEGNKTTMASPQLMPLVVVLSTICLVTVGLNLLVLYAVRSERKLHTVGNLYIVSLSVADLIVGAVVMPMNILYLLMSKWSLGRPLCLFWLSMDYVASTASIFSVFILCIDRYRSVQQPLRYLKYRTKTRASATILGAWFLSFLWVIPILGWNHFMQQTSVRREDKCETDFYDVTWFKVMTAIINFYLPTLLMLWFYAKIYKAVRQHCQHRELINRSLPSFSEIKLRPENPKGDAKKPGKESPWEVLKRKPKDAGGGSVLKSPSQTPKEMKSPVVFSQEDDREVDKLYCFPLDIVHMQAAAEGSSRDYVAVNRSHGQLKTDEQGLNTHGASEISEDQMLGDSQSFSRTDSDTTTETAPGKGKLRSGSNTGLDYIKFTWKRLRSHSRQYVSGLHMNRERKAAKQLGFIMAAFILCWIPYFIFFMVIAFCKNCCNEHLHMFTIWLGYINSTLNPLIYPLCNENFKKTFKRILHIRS

[3] = organism: Homo sapiens; test: Selectivity ratio of human SST1 receptor to human SST5 receptor
[4] = molecular target: Somatostatin receptor type 4 (Homo sapiens) (UniProt P31391); test: Antagonist activity at human SST4 receptor expressed in CHO cells assessed as inhibition of forskolin-induced cAMP accumulation by FRET assay; type: functional, cell-based
Chain of Somatostatin receptor type 4 (Homo sapiens) (P31391 whole entry): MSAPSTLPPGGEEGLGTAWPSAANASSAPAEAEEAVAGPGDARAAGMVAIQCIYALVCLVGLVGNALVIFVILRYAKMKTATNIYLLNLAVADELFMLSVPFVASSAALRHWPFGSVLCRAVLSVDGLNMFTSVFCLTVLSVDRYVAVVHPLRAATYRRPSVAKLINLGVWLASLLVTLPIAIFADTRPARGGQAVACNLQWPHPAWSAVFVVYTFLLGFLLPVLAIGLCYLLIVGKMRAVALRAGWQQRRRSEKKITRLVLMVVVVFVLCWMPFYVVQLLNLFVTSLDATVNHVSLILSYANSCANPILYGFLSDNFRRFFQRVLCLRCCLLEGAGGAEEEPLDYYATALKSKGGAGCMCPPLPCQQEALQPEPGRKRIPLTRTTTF

[5] = molecular target: T1, Somatostatin receptor type 5; test: Antagonist activity at human SST5 receptor expressed in CHO cells assessed as inhibition of forskolin-induced cAMP accumulation by FRET assay; type: functional, cell-based
[6] = Dissociation constant, pKa of the compound by spectrophotometric analysis; type: physicochemical
Outline: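 Measured spectrophotometrically in SGA buffer with 10% (v/v) methanol, ionic strength 150 mM; value refers to the piperidine nitrogen.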

[7] = Octanol-TAPSO distribution coefficient, log D of the compound at pH 7.4 by spectrophotometric analysis; type: physicochemical; conditions: octanol/TAPSO buffer
Outline: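 Octanol/50 mM TAPSO buffer at pH 7.4 containing 5% (v/v) DMSO; partitioning read spectrophotometrically.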

[8] = Membrane permeability of the compound by PAMPA; type: ADME; conditions: read-out: permeability
[9] = Solubility of the compound in 50 mM phosphate buffer at pH 6.5 by lyophilisation solubility assay; type: physicochemical
Outline: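 Compound taken from DMSO stock solution, lyophilized, then dissolved in 50 mM phosphate buffer at pH 6.5; dissolved amount read spectrophotometrically.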

[10] = molecular target: Somatostatin receptor type 2 (Homo sapiens) (UniProt P30874); test: Antagonist activity at human SST2 receptor expressed in CHO cells assessed as inhibition of forskolin-induced cAMP accumulation by FRET assay; type: functional, cell-based
Chain of Somatostatin receptor type 2 (Homo sapiens) (P30874 whole entry): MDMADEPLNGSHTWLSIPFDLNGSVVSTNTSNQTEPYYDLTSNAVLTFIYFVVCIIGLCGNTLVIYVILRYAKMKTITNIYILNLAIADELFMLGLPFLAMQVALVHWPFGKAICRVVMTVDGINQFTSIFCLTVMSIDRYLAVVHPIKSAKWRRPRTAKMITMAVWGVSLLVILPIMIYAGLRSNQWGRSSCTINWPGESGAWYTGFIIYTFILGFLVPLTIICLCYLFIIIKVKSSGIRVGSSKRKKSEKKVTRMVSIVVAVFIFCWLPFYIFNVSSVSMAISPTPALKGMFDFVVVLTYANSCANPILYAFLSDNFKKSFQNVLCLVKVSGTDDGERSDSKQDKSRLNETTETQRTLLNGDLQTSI

[11] = molecular target: Somatostatin receptor type 3 (Homo sapiens) (UniProt P32745); test: Antagonist activity at human SST3 receptor expressed in CHO cells assessed as inhibition of forskolin-induced cAMP accumulation by FRET assay; type: functional, cell-based
Chain of Somatostatin receptor type 3 (Homo sapiens) (P32745 whole entry): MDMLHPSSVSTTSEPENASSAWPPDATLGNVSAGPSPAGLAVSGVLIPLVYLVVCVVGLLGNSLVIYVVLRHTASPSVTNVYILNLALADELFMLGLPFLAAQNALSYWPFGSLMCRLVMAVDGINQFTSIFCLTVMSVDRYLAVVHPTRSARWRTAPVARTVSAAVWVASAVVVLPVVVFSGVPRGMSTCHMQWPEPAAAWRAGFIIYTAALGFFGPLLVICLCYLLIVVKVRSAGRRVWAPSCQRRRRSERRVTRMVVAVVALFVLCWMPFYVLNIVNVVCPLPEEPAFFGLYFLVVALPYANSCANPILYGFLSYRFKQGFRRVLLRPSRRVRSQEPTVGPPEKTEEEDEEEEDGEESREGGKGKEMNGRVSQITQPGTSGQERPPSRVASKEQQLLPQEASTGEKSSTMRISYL

SMILES	Ki [1] [nM]	inhibition [2] [%]	Selectivity ratio [3]	Activity [4]	EC50 [5] [nM]	pKa [6]	logD [7]	Papp [8] [×10⁻⁶ cm/s]	solubility [9] [µg/mL]	Activity [10]	Activity [11]
CCOc1cc(CN2CCC[C@@H](NC(=O)c3cncc(C)c3)CC2)ccc1Cl	18	98	175	–	–	–	–	–	–	–	–
CCOc1cc(CN2CCC(NC(=O)c3ccc(N)nc3)CC2)cc(OCc2ccccc2)c1-c1ccc(F)cc1	6.7	-1.2	660	inactive	> 1000	7.66	3.94	0.14	5 (≈ 9.01 µM)	inactive	inactive
CCOc1cc(CN2CCCC(NC(=O)c3ccc(N)nc3)CC2)cc(F)c1F (racemic)	436	–	–	inactive	> 1000	–	–	–	–	inactive	inactive
CCOc1cc(CN2CCC(NC(=O)c3ccc(N)nc3)CC2)ccc1C	19	85	> 500	–	> 1000	8.27	2.24	2.4	375 (≈ 1020 µM)	–	–
CCOc1cc(CN2CCC(NC(=O)c3cncc(C)c3)CC2)ccc1-c1ccc(C(F)(F)F)cc1	11	48	89	–	–	7.96	> 4	0.03	< 1	–	–
CCOc1cc(CN2CCC(NC(=O)c3cncc(C)c3)CC2)cc(OCC)c1C	4	–	–	–	–	7.92	3.61	2.36	106 (≈ 258 µM)	–	–
CCOc1cc(CN2CCC[C@@H](NC(=O)c3cncc(C)c3)CC2)ccc1C	22	97	256	–	–	–	–	–	–	–	–
CCOc1cc(CN2CCC(NC(=O)c3cncc(C)c3)CC2)cc(OCC)c1F	25	25	180	–	> 1000	7.7	2.9	3.48	443 (≈ 1070 µM)	–	–
CCOc1cc(CN2CCC(NC(=O)c3ccc(N)nc3)CC2)cc(OCC)c1-c1ccc(F)cc1	7.1	4.7	407	–	> 1000	7.86	3.15	1.39	123 (≈ 250 µM)	–	–
CCOc1cc(CN2CCC[C@@H](NC(=O)c3cncc(C)c3)CC2)cc(OCC)c1F	22	58	253	–	–	–	–	–	–	–	–
CCOc1cc(CN2CCC(NC(=O)c3ccc(NC)nc3)CC2)cc(OCC)c1F	18	55	> 500	–	> 1000	7.83	2.66	2.98	330 (≈ 767 µM)	–	–
CCOc1cc(CN2CCC(NC(=O)c3ccc(NC)nc3)CC2)cc(OCC)c1-c1ccc(F)cc1	2.5	11	211	–	> 1000	7.86	3.83	1.23	153 (≈ 302 µM)	–	–
CCOc1cc(CN2CCC(NC(=O)c3cncc(C)c3)CC2)cc(OCC)c1Cl	4.4	–	–	–	> 1000	7.46	3.43	3.82	216 (≈ 500 µM)	–	–
CCOc1cc(CN2CCC(NC(=O)c3cncc(C)c3)CC2)ccc1C	21	81	> 500	–	–	8.08	3.03	2.94	> 433	–	–
CCOc1cc(CN2CCC(NC(=O)c3ccc(NC)nc3)CC2)cc(OCC)c1-c1ccccc1	6.9	13	439	–	> 1000	7.9	3.13	2.07	155 (≈ 317 µM)	–	–
CCOc1cc(CN2CC(NC(=O)c3cncc(C)c3)C2)cc(OCC)c1F	> 1000	–	–	–	–	7.19	2.44	1.93	> 499	–	–
CCOc1cc(CN2CCCC(NC(=O)c3cncc(C)c3)CC2)cc(OCC)c1-c1ccc(F)cc1 (racemic)	9.3	54	86	–	> 1000	8.34	3.31	1.56	81 (≈ 160 µM)	–	–

Results, then the compound that gave them:

Ki [1] [nM]	inhibition [2] [%]	Selectivity ratio [3]	Activity [4]	EC50 [5] [nM]	pKa [6]	logD [7]	Papp [8] [×10⁻⁶ cm/s]	solubility [9] [µg/mL]	Activity [10]	Activity [11]	SMILES
7.9	7.1	54	–	> 1000	7.8	3.55	–	76 (≈ 148 µM)	–	–	CCOc1cc(CN2CCC(NC(=O)c3ccc(Cl)nc3)CC2)cc(OCC)c1-c1ccc(F)cc1
15	–	335	–	–	7.63	3.05	1.93	172 (≈ 443 µM)	–	–	CCOc1cc(CN2CCC(NC(=O)c3cncc(C)c3)CC2)ccc1Cl
11	33	213	–	> 1000	7.34	2.61	3.17	473 (≈ 1020 µM)	–	–	CCOc1cc(CN2CCC(NC(=O)c3cncc(C)c3)CC2)cc(OCC)c1-n1ccnc1
4.9	89	84	–	> 1000	7.87	4.1	1.32	101 (≈ 226 µM)	–	–	CCOc1cc(CN2CCC(NC(=O)c3cncc(C)c3)CC2)ccc1-c1ccc(F)cc1
2.4	12	743	–	> 1000	–	> 4	–	< 1	–	–	CCOc1cc(CN2CCC(NC(=O)c3cncc(C)c3)CC2)cc(OCC)c1-c1ccc(OC(F)(F)F)cc1
6.3	35	141	–	> 1000	7.84	3.39	2.41	> 520	–	–	CCOc1cc(CN2CCC(NC(=O)c3ccc(NC(C)C)nc3)CC2)cc(OCC)c1F
637	–	–	–	–	–	–	–	–	–	–	CCOc1cc(CN2CCC[C@H](NC(=O)c3cncc(C)c3)CC2)ccc1Cl
4.4	5.9	59	–	> 1000	7.69	4.01	0.46	94 (≈ 191 µM)	–	–	CCOc1cc(CN2CCC(NC(=O)c3cncc(C)c3)CC2)cc(OCC)c1-c1ccc(F)cc1
5.4	-1.2	224	–	> 1000	7.74	3.73	0.64	152 (≈ 321 µM)	–	–	CCOc1cc(CN2CCC(NC(=O)c3cncc(C)c3)CC2)cc(OCC)c1-c1ccccc1
